≈ marks a conversion by molar mass, not a printed value.
Tests used:
HaCaT [1] = test: Cytotoxicity against human HaCaT cells assessed as reduction in cell viability at 100 uM measured after 72 hrs by MTT assay; type: cell-based
Summary of the method: (§1)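 MTT viability assay on cells grown in DMEM with 10% heat-inactivated FBS, penicillin/streptomycin and 20 mM HEPES at 37 °C/5% CO2. Cells were seeded at 1×10^4 per well and allowed to adhere for 24 h, then the medium was refreshed. Compounds were added at 20–140 μM for 72 h at 37 °C, followed by MTT (0.5 mg/mL in serum-free medium) for 4 h. Untreated cells served as control. IC50 is the concentration giving 50% growth inhibition versus control.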

Pseudomonas aeruginosa [2] = test: Antibacterial activity against Pseudomonas aeruginosa NCTC 6749 assessed as bacterial growth inhibition measured after 18 hrs by two-fold serial microdilution method; type: functional
Summary of the method: (§2)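 Two-fold serial broth microdilution in MH II medium following modified CLSI procedures. Compounds were dissolved in DMSO and diluted in medium to at most 1% solvent, tested from 0.03125 to 512 μg/ml. Final inoculum 10^6 CFU/ml. MIC was taken as the lowest concentration with no visible growth after 18 h at 35 °C.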

Escherichia coli = test: Antibacterial activity against Escherichia coli ATCC 25922 assessed as bacterial growth inhibition measured after 18 hrs by two-fold serial microdilution method; type: functional; summary of the method: as §2
[3] = tested on: Mycobacterium scrofulaceum; test: Antibacterial activity against Mycobacterium scrofulaceum assessed as inhibition of microbial growth incubated for 1 week by MABA method; type: functional; conditions: 168 h, time 1 weeks
Summary of the method: (§3)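 Microplate Alamar Blue assay using two-fold serial microdilution in Middlebrook 7H9 broth with 10% OADC, compounds 0.125–512 µg/ml from DMSO stocks. Inoculum came from fresh LJ culture, was adjusted to McFarland 1 and diluted 1:20. Plates were incubated 1 week at 37 °C, Alamar blue was added and plates were re-incubated 24 h. MIC was the lowest concentration preventing the blue-to-pink change. Each plate carried growth and sterile controls.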

Mycobacterium kansasii = test: Antibacterial activity against Mycobacterium kansasii assessed as inhibition of microbial growth incubated for 1 week by MABA method; type: functional; conditions: 168 h, time 1 weeks; summary of the method: as §3
V79 [4] = test: Cytotoxicity against Chinese Hamster V79 cells assessed as reduction in cell viability at 100 uM measured after 72 hrs by MTT assay; type: cell-based, Cricetulus griseus; conditions: v79, 72 h; summary of the method: as §1
[5] = tested on: Staphylococcus epidermidis; test: Antibacterial activity against Staphylococcus epidermidis ATCC 1457 assessed as bacterial growth inhibition measured after 18 hrs by two-fold serial microdilution method; type: functional; summary of the method: as §2
[6] = tested on: Staphylococcus epidermidis; test: Antibacterial activity against Staphylococcus epidermidis ATCC 35984/RP62A assessed as bacterial growth inhibition measured after 18 hrs by two-fold serial microdilution method; type: functional; summary of the method: as §2
Mycobacterium avium = test: Antimycobacterial activity against Mycobacterium avium assessed as inhibition of microbial growth incubated for 1 week by MABA method; type: functional; conditions: 168 h, time 1 weeks
Summary of the method: (§4)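 Microplate Alamar Blue assay in Middlebrook 7H9 broth with 10% OADC. Inoculum from fresh LJ culture was adjusted to McFarland 1 and diluted 1:20. DMSO stocks were two-fold serially diluted to final 0.125–512 µg/ml, with growth and sterile controls. Plates ran 1 week at 37 °C, then Alamar blue was added for 24 h. MIC is the lowest concentration preventing the blue-to-pink change.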

[7] = tested on: Mycobacterium tuberculosis; test: Antitubercular activity against Mycobacterium tuberculosis H37Rv ATCC 25618 assessed as inhibition of microbial growth incubated for 1 week by MABA method; type: functional; conditions: H37Rv ATCC 25618, 168 h, time 1 weeks; summary of the method: as §4
[8] = tested on: Mycobacterium intracellulare; test: Antimycobacterial activity against Mycobacterium intracellulare assessed as inhibition of microbial growth incubated for 1 week by MABA method; type: functional; conditions: 168 h, time 1 weeks; summary of the method: as §3
V79 [9] = test: Cytotoxicity against Chinese Hamster V79 cells assessed as reduction in cell viability measured after 72 hrs by MTT assay; type: cell-based; conditions: Cricetulus griseus, V79, 72 h; summary of the method: as §1
[10] = tested on: Mycobacterium tuberculosis; test: Antitubercular activity against Mycobacterium tuberculosis Spec.192 assessed as inhibition of microbial growth incubated for 1 week by MABA method; type: functional; conditions: Mycobacterium tuberculosis, 192, 168 h; time 1 weeks; summary of the method: as §4
Mycobacterium xenopi = test: Antibacterial activity against Mycobacterium xenopi assessed as inhibition of microbial growth incubated for 1 week by MABA method; type: functional; conditions: 168 h, time 1 weeks; summary of the method: as §3
HaCaT [11] = test: Cytotoxicity against human HaCaT cells assessed as reduction in cell viability measured after 72 hrs by MTT assay; type: cell-based; summary of the method: as §1
[12] = tested on: Staphylococcus epidermidis; test: Antibacterial activity against Staphylococcus epidermidis ATCC 12228 assessed as bacterial growth inhibition measured after 18 hrs by two-fold serial microdilution method; type: functional; summary of the method: as §2
Proteus vulgaris = test: Antibacterial activity against Proteus vulgaris NCTC 4635 assessed as bacterial growth inhibition measured after 18 hrs by two-fold serial microdilution method; type: functional; summary of the method: as §2
Staphylococcus aureus [13] = test: Antibacterial activity against Staphylococcus aureus ATCC 6538 assessed as bacterial growth inhibition measured after 18 hrs by two-fold serial microdilution method; type: functional; summary of the method: as §2
Pseudomonas aeruginosa [14] = test: Antibacterial activity against Pseudomonas aeruginosa PAO1 assessed as bacterial growth inhibition measured after 18 hrs by two-fold serial microdilution method; type: functional; summary of the method: as §2
Klebsiella pneumoniae = test: Antibacterial activity against Klebsiella pneumoniae ATCC 10031 assessed as bacterial growth inhibition measured after 18 hrs by two-fold serial microdilution method; type: functional; summary of the method: as §2
[15] = tested on: Mycolicibacterium fortuitum; test: Antibacterial activity against Mycobacterium fortuitum assessed as inhibition of microbial growth incubated for 1 week by MABA method; type: functional; conditions: 168 h, time 1 weeks; summary of the method: as §3
Staphylococcus aureus [16] = test: Antibacterial activity against Staphylococcus aureus NCTC 4163 assessed as bacterial growth inhibition measured after 18 hrs by two-fold serial microdilution method; type: functional; summary of the method: as §2

SMILES | Activity (HaCaT [1]) | MIC (Pseudomonas aeruginosa [2]) [µg/mL] | MIC (Escherichia coli) [µg/mL] | MIC [3] [µg/mL] | MIC (Mycobacterium kansasii) [µg/mL] | Activity (V79 [4]) | MIC [5] [µg/mL] | MIC [6] [µg/mL] | MIC (Mycobacterium avium) [µg/mL] | MIC [7] [µg/mL] | MIC [8] [µg/mL] | IC50 (V79 [9]) [µM] | MIC [10] [µg/mL] | IC50 (HaCaT [11]) [µM] | MIC [12] [µg/mL] | MIC (Proteus vulgaris) [µg/mL] | MIC (Staphylococcus aureus [13]) [µg/mL] | MIC (Pseudomonas aeruginosa [14]) [µg/mL] | MIC (Klebsiella pneumoniae) [µg/mL] | MIC (Staphylococcus aureus [16]) [µg/mL] | also measured
COc1ccc(-n2nnnc2Nc2ccccc2Br)cc1 | Non-Toxic | > 256 | > 256 | 256 | 512 | Non-Toxic | 256 (≈ 739 µM) | 256 (≈ 739 µM) | 256 | 64 | 128 | 239 | 64 | 137 | 128 (≈ 370 µM) | > 256 | 256 (≈ 739 µM) | > 256 | > 256 | 256 (≈ 739 µM) | MIC (Mycobacterium xenopi): 512 µg/mL; MIC [15]: 256 µg/mL
COc1ccc(-n2nnnc2Nc2ccccc2F)cc1 | Non-Toxic | > 256 | > 256 |  |  | Non-Toxic | > 256 | > 256 |  | 16 |  | 115 | 16 | 111 | > 256 | > 256 | > 256 | > 256 | > 256 | > 256 | 
COc1ccc(-n2nnnc2Nc2cccc(Cl)c2)cc1 | Non-Toxic | > 256 | > 256 | 512 | 512 | Non-Toxic | > 256 | > 256 | 256 | 32 | 128 | 243 | 32 | 141 | > 256 | > 256 | > 256 | > 256 | > 256 | > 256 | MIC (Mycobacterium xenopi): > 512 µg/mL; MIC [15]: 256 µg/mL
COc1ccc(-n2nnnc2Nc2ccccc2Cl)cc1 | Non-Toxic | > 256 | > 256 | 32 | 512 | Non-Toxic | 64 (≈ 212 µM) | 256 (≈ 848 µM) | 128 | 8 | 128 | 246 | 8 | 134 | 128 (≈ 424 µM) | 64 (≈ 212 µM) | 32 (≈ 106 µM) | > 256 | > 256 | 32 (≈ 106 µM) | MIC (Mycobacterium xenopi): 512 µg/mL; MIC [15]: 256 µg/mL
COc1ccc(-n2nnnc2Nc2ccc(Cl)cc2)cc1 | Non-Toxic | > 256 | > 256 | > 512 | > 512 | Non-Toxic | 128 (≈ 424 µM) | 128 (≈ 424 µM) | > 512 | 16 | 32 | 245 | 16 | 143 | 64 (≈ 212 µM) | 128 (≈ 424 µM) | 128 (≈ 424 µM) | > 256 | > 256 | 128 (≈ 424 µM) | MIC (Mycobacterium xenopi): 512 µg/mL; MIC [15]: > 512 µg/mL
COc1ccc(Nc2nnnn2-c2ccccc2F)cc1 | Non-Toxic | 256 (≈ 897 µM) | 256 (≈ 897 µM) | 32 | 256 | Non-Toxic | 64 (≈ 224 µM) | 64 (≈ 224 µM) | 256 | 16 | 128 | 212 | 16 | 122 | 64 (≈ 224 µM) | 256 (≈ 897 µM) | 64 (≈ 224 µM) | 256 (≈ 897 µM) | 256 (≈ 897 µM) | 64 (≈ 224 µM) | MIC (Mycobacterium xenopi): 128 µg/mL; MIC [15]: 256 µg/mL
COc1ccc(-n2nnnc2Nc2ccc(F)cc2)cc1 | Non-Toxic | 128 (≈ 449 µM) | > 256 | 32 | 512 | Non-Toxic | 128 (≈ 449 µM) | 128 (≈ 449 µM) | 256 | 32 | 16 | 236 | 32 | 155 | 64 (≈ 224 µM) | 128 (≈ 449 µM) | 128 (≈ 449 µM) | > 256 | > 256 | 128 (≈ 449 µM) | MIC (Mycobacterium xenopi): > 512 µg/mL; MIC [15]: 512 µg/mL
COc1ccc(Nc2nnnn2-c2ccccc2Br)cc1 | Non-Toxic | > 256 | > 256 | 128 | 256 | Non-Toxic | > 256 | > 256 | > 512 | 16 | 256 | 119 | 16 | 105 | > 256 | > 256 | > 256 | > 256 | > 256 | > 256 | MIC (Mycobacterium xenopi): > 512 µg/mL; MIC [15]: > 512 µg/mL
COc1ccc(Nc2nnnn2-c2cccc(Br)c2)cc1 | Non-Toxic | > 256 | > 256 | 32 | 512 | Non-Toxic | > 256 | > 256 | 64 | 16 | > 256 | 124 | 16 | 107 | > 256 | > 256 | > 256 | > 256 | > 256 | > 256 | MIC (Mycobacterium xenopi): 512 µg/mL; MIC [15]: 512 µg/mL
COc1ccc(Nc2nnnn2-c2ccc(F)cc2)cc1 | Non-Toxic | 256 (≈ 897 µM) | 256 (≈ 897 µM) | 64 | 512 | Non-Toxic | 128 (≈ 449 µM) | 128 (≈ 449 µM) | > 512 | 8 | 512 | 145 | 8 | 101 | 64 (≈ 224 µM) | 256 (≈ 897 µM) | 64 (≈ 224 µM) | 256 (≈ 897 µM) | > 256 | 64 (≈ 224 µM) | MIC (Mycobacterium xenopi): 256 µg/mL; MIC [15]: > 512 µg/mL
COc1ccc(Nc2nnnn2-c2ccccc2Cl)cc1 | Non-Toxic | 256 (≈ 848 µM) | 256 (≈ 848 µM) | 32 | 256 | Non-Toxic | 128 (≈ 424 µM) | 64 (≈ 212 µM) | 512 | 8 | 128 | 102 | 8 | 100 | 64 (≈ 212 µM) | 256 (≈ 848 µM) | 64 (≈ 212 µM) | 256 (≈ 848 µM) | 256 (≈ 848 µM) | 64 (≈ 212 µM) | MIC (Mycobacterium xenopi): 512 µg/mL; MIC [15]: 128 µg/mL
O=C(O)c1cn(C2CC2)c2cc(N3CCNCC3)c(F)cc2c1=O [CIPROFLOXACIN] |  |  | < 0.0625 |  |  |  | 0.125 (≈ 0.377 µM) | 0.0625 (≈ 0.189 µM) |  |  |  |  |  |  | 0.125 (≈ 0.377 µM) | < 0.0625 |  |  | < 0.0625 |  | 
COc1cccc2c1C(=O)c1c(O)c3c(c(O)c1C2=O)C[C@@](O)(C(=O)CO)C[C@@H]3O[C@H]1C[C@H](N)[C@H](O)[C@H](C)O1 [DOXORUBICIN] |  |  |  |  |  |  |  |  |  |  |  | 2.21 |  | 0.23 |  |  |  |  |  |  | 
